Source: ChEMBL document CHEMBL4340514, “(2S)-N-2-methoxy-2-phenylethyl-6,7-benzomorphan compound (2S-LP2): Discovery of a biased mu/delta opioid receptor agonist” (Eur J Med Chem, 2019)
The source made the active and inactive calls.

Assays:
[1] = molecular target: T1, Delta-type opioid receptor (Homo sapiens, UniProt P41143); assay: Agonist activity at Rluc-tagged DOR receptor (unknown origin) expressed in human […] cells co-expressing RGFP-fused to Gbeta1 assessed as increase in DOR/G beta1 protein interaction incubated for 5 mins in presence of coelenterazine by BRET assay; type: cell-based
T1 sequence (P41143 whole entry, the tested form may be a part): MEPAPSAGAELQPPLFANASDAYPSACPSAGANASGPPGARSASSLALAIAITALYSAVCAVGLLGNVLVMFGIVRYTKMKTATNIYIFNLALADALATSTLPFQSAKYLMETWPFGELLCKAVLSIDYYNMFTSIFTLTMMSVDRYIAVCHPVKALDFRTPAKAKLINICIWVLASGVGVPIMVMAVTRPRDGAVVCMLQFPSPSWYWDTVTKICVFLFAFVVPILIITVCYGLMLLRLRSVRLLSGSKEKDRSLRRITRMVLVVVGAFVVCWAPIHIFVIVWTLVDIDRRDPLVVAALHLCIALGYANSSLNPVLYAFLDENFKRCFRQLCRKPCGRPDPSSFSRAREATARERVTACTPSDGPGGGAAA

Mu-type opioid receptor [2] = molecular target: T2, Mu-type opioid receptor (Homo sapiens, UniProt P35372); assay: Potency index, ratio of test compounds EC50 to DADLE EC50 for agonist activity at Rluc-tagged MOR receptor (unknown origin) expressed in human […] cells co-expressing RGFP-fused to Gbeta1; type: cell-based
T2 sequence (P35372 whole entry, the tested form may be a part): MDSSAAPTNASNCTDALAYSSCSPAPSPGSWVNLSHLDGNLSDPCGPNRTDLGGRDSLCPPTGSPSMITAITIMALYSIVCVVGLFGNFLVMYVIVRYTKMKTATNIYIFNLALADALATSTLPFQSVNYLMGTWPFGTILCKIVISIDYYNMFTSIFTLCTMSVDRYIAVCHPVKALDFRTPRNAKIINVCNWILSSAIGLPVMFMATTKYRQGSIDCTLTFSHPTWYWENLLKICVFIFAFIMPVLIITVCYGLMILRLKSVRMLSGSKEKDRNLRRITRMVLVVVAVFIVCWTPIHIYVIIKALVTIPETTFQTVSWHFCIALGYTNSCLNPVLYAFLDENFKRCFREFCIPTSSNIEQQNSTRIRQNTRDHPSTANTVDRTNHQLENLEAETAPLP
How it was run: (§1)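 Enriched plasma membranes (3 µg protein) from SH-SY5Y cells stably co-expressing MOR-RLuc and Gβ1-RGFP, in DPBS. Membranes prepared by Dounce homogenisation in sucrose buffer and differential centrifugation. Coelenterazine 5 µM final; ligands in PBS-BSA 0.01% incubated 5 min at room temperature. Read-out is BRET ratio (510/460 nm). […] At least 5 experiments in duplicate.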

Mu-type opioid receptor [3] = molecular target: T2, Mu-type opioid receptor; assay: Potency index, ratio of test compounds intrinsic activity to DADLE intrinsic activity for agonist activity at Rluc-tagged MOR receptor (unknown origin) expressed in human […] cells co-expressing RGFP-fused to Gbeta1; type: cell-based; how it was run: as §1
Homo sapiens = species: Homo sapiens; assay: Selectivity ratio of agonist activity at Rluc-tagged MOR receptor (unknown origin) expressed in human SH-5YSY cells co-expressing RGFP-fused to Gbeta1 assessed as increase in MOR/G beta1 protein interaction incubated for 5 mins in presence of coelenterazine by BRET assay over Agonist activity at Rluc-tagged DOR receptor (unknown origin) expressed in human […] cells co-expressing RGFP-fused to Gbeta1 assessed as increase in DOR/G beta1 protein interaction incubated for 5 mins in presence of coelenterazine by BRET assay; type: cell-based
Mu-type opioid receptor [4] = molecular target: T2, Mu-type opioid receptor
Mu-type opioid receptor [5] = molecular target: Mu-type opioid receptor (Rattus norvegicus, UniProt P33535); assay: Displacement of [3H]-DAMGO from MOR in rat brain membranes incubated for 45 mins by liquid scintillation counting; type: cell membranes
Sequence of Mu-type opioid receptor (Rattus norvegicus, UniProt P33535) (P33535 whole entry): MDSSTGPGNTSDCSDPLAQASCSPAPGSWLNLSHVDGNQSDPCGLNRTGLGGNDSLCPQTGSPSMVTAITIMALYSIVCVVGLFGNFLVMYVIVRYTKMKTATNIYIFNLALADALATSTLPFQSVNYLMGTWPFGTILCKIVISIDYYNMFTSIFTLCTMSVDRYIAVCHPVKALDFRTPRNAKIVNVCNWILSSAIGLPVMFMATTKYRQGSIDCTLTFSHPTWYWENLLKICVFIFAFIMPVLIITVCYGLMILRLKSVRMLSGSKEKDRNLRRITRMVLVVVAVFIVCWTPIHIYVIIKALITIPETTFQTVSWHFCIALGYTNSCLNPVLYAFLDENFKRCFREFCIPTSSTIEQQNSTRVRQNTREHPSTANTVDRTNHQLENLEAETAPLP
How it was run: (§2)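 Rat brain membranes in 50 mM Tris-HCl pH 7.4, incubated 45 min at 35 °C. MOR: 0.4 mg/mL protein with 1 nM [3H]-DAMGO. DOR: 0.5 mg/mL protein with 2 nM [3H]-DPDPE. Filtered and counted by liquid scintillation. Ki from nonlinear regression of a logistic fit. Three experiments in duplicate.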

[6] = molecular target: Delta-type opioid receptor (Rattus norvegicus, UniProt P33533); assay: Displacement of [3H]DPDPE from DOR in rat brain membranes incubated for 45 mins by liquid scintillation counting; type: cell membranes; how it was run: as §2
Sequence of Delta-type opioid receptor (Rattus norvegicus, UniProt P33533) (P33533 whole entry): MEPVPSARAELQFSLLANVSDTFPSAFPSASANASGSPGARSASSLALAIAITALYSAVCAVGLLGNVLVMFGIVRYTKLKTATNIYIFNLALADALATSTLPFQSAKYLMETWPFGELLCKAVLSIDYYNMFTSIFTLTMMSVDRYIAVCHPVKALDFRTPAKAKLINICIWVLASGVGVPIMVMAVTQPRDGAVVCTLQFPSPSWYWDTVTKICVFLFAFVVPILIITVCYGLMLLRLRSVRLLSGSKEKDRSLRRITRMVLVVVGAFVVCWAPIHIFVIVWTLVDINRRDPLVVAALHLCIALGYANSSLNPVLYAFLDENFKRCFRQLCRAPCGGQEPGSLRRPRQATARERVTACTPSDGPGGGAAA

[7] = molecular target: Kappa-type opioid receptor (Cavia porcellus, UniProt P41144); assay: Displacement of [3H]-U69,593 from KOR in guinea pig brain membranes incubated for 30 mins by liquid scintillation counting; type: cell membranes
Sequence of Kappa-type opioid receptor (P41144 whole entry): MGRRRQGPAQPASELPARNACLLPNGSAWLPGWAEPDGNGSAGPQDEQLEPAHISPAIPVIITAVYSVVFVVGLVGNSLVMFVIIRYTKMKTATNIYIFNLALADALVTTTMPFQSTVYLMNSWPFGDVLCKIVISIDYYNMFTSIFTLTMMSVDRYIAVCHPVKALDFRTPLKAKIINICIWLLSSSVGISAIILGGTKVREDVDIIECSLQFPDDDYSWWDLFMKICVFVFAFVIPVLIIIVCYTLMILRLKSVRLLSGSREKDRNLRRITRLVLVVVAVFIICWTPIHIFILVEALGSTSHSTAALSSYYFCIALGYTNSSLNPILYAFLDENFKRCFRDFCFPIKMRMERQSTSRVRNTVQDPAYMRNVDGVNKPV
How it was run: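 Guinea pig brain membranes (0.5 mg/mL) incubated 30 min at 30 °C with 1 nM [3H]-(+)-U69,593. Filtered and counted by liquid scintillation. Ki from nonlinear regression of a logistic fit. Three experiments in duplicate.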

Rattus norvegicus = species: Rattus norvegicus; assay: Selectivity ratio of Ki for DOR in rat brain membranes to Ki for MOR in rat brain membranes; type: cell membranes; how it was run: as §2
[8] = Selectivity ratio of Ki for KOR in guinea pig brain membranes to Ki for MOR in rat brain membranes; type: cell membranes
Mus musculus [9] = assay: Antinociceptive activity in ip dosed Swiss CB1 mouse after 60 to 180 mins by radiant heat tail-flick method; type: functional, organism-based
How it was run: (§3)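 Male Swiss CB1 mice (25-30 g), habituated the day before. Radiant heat tail-flick: infrared source aimed at the lower third of the tail at 25 ± 1 °C. Baseline 3-5 s, mean of three readings 5 min apart; 20 s cutoff. Compounds in saline with DMSO (5%), given i.p. Latencies read at 30-180 min. […] Groups of 6-8 mice.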

[10] = Toxicity in Swiss CB1 mouse assessed as locomotor activity at 0.5 to 5.0 mg/kg, ip after 30 to 180 mins; type: organism-based; conditions: in vivo
[11] = Toxicity in Swiss CB1 mouse assessed as sedation at 0.5 to 5.0 mg/kg, ip after 30 to 180 mins; type: organism-based; conditions: in vivo
Mus musculus [12] = assay: Antinociceptive activity in ip dosed Swiss CB1 mouse after 30 to 180 mins by radiant heat tail-flick method; type: functional; how it was run: as §3
[13] = molecular target: T1, Delta-type opioid receptor; assay: Agonist activity at Rluc-tagged DOR receptor (unknown origin) expressed in human […] cells co-expressing RGFP-fused to beta-arrestin-2 assessed as increase in DOR/beta-arrestin-2 protein interaction incubated for 5 mins in presence of coelenterazine by BRET assay; type: cell-based
Mu-type opioid receptor [14] = molecular target: T2, Mu-type opioid receptor; assay: Potency index, ratio of test compounds EC50 to DADLE EC50 for agonist activity at Rluc-tagged MOR receptor (unknown origin) expressed in human […] cells co-expressing RGFP-fused to beta-arrestin-2; type: cell-based
How it was run: (§4)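 Whole SH-SY5Y cells stably co-expressing MOR-RLuc and β-arrestin 2-RGFP, plated 24 h before at 100,000 cells/well, in PBS with 0.5 mM MgCl2 and 0.9 mM CaCl2. Coelenterazine 5 µM final, added 15 min before reading; ligands incubated 5 min at room temperature. Read-out is BRET ratio (510/460 nm).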

Mu-type opioid receptor [15] = molecular target: T2, Mu-type opioid receptor; assay: Potency index, ratio of test compounds intrinsic activity to DADLE intrinsic activity for agonist activity at Rluc-tagged MOR receptor (unknown origin) expressed in human […] cells co-expressing RGFP-fused to beta-arrestin-2; type: cell-based; how it was run: as §4
Mu-type opioid receptor [16] = molecular target: T2, Mu-type opioid receptor; assay: Bias factor, change in deltalog(Tau/KA) for agonist activity at Rluc-tagged MOR receptor (unknown origin) expressed in human […] cells co-expressing RGFP-fused to Gbeta1 assessed as increase in MOR/G beta1 protein interaction incubated for 5 mins in presence of coelenterazine by BRET assay to deltalog(Tau/KA) for agonist activity at Rluc-tagged MOR receptor (unknown origin) expressed in human […] cells co-expressing RGFP-fused to MOR/beta-arrestin-2 assessed as increase in beta-arrestin-2 protein interaction incubated for 5 mins in presence of coelenterazine by BRET assay; type: cell-based
Mu-type opioid receptor [17] = molecular target: T2, Mu-type opioid receptor; assay: Potency index, ratio of test compounds pEC50 to DADLE pEC50 for agonist activity at Rluc-tagged MOR receptor (unknown origin) expressed in human […] cells co-expressing RGFP-fused to Gbeta1; type: cell-based
Mu-type opioid receptor [18] = molecular target: T2, Mu-type opioid receptor; assay: Potency index, ratio of test compounds pEC50 to DADLE pEC50 for agonist activity at Rluc-tagged MOR receptor (unknown origin) expressed in human […] cells co-expressing RGFP-fused to beta-arrestin-2; type: cell-based
[19] = Toxicity in Swiss CB1 mouse assessed as locomotor activity at 0.5 to 3.0 mg/kg, ip after 30 to 180 mins; type: organism-based; conditions: in vivo
[20] = Toxicity in Swiss CB1 mouse assessed as sedation at 0.5 to 3.0 mg/kg, ip after 30 to 180 mins; type: organism-based; conditions: in vivo
Mu-type opioid receptor [21] = molecular target: T2, Mu-type opioid receptor; remark: listed apart in the source

Work on `C[C@H]1[C@H]2Cc3ccc(O)cc3[C@]1(C)CCN2C[C@H](O)c1ccccc1` yielded an EC50 [1] of 58.9 nM, a Ratio (Mu-type opioid receptor [2]) of 0.19 and a Ratio (Mu-type opioid receptor [3]) of 0.82. It also gave a Ratio (Homo sapiens) of 0.4 and an EC50 (Mu-type opioid receptor [4]) of 22.4 nM.
Compound `CO[C@@H](CN1CC[C@@]2(C)c3cc(O)ccc3C[C@@H]1[C@@H]2C)c1ccccc1` has a Ki (Mu-type opioid receptor [5]) of 12.3 nM, a Ki [6] of 151 nM and a Ki [7] of 236 nM. The Ratio Ki (Rattus norvegicus) was 12.3, the Ratio Ki [8] was 19.2 and the Activity (Mus musculus [9]) was “Active”. The Activity [10] was “Non-Toxic”, the Activity [11] was “Non-Toxic” and the ED50 (Mus musculus [12]) was 1.8 mg/kg.
`CO[C@H](CN1CC[C@@]2(C)c3cc(O)ccc3C[C@@H]1[C@@H]2C)c1ccccc1` gave a Ki (Mu-type opioid receptor [5]) of 0.5 nM, a Ki [6] of 2.59 nM and a Ki [7] of 26.5 nM. The Ratio Ki (Rattus norvegicus) was 5.18, the Ratio Ki [8] was 53 and the EC50 [1] was 32.4 nM. For the same compound, the EC50 [13] was 1860 nM, the Ratio (Mu-type opioid receptor [2]) was 0.04 and the Ratio (Mu-type opioid receptor [14]) was 0.11. The Ratio (Mu-type opioid receptor [3]) was 0.93, the Ratio (Mu-type opioid receptor [15]) was 0.72 and the fold change (FC) (Mu-type opioid receptor [16]) was 0.82. The Ratio (Mu-type opioid receptor [17]) was 30, the Ratio (Mu-type opioid receptor [18]) was 9 and the Activity [19] was “Non-Toxic”. For the same compound, the Activity [20] was “Non-Toxic”, the ED50 (Mus musculus [12]) was 0.6 mg/kg and the EC50 (Mu-type opioid receptor [4]) was 4.68 nM. The EC50 (Mu-type opioid receptor [21]) was 151 nM.
With `C[C@H]1[C@H]2Cc3ccc(O)cc3[C@]1(C)CCN2C[C@@H](O)c1ccccc1` the EC50 [1] was 14.5 nM, the Ratio (Mu-type opioid receptor [2]) was 0.06 and the Ratio (Mu-type opioid receptor [3]) was 0.87. It also gave a Ratio (Homo sapiens) of 0.46 and an EC50 (Mu-type opioid receptor [4]) of 6.61 nM.
In the case of `COC(CN1CC[C@@]2(C)c3cc(O)ccc3C[C@@H]1[C@@H]2C)c1ccccc1` (some centres undefined), the EC50 [1] is reported as 95.5 nM, the EC50 [13] is reported as 2240 nM and the Ratio (Mu-type opioid receptor [2]) is reported as 0.1. For the same compound, the Ratio (Mu-type opioid receptor [14]) was 0.2, the Ratio (Mu-type opioid receptor [3]) was 0.92 and the Ratio (Mu-type opioid receptor [15]) was 0.71. The fold change (FC) (Mu-type opioid receptor [16]) was 0.57, the Ratio (Mu-type opioid receptor [17]) was 10 and the Ratio (Mu-type opioid receptor [18]) was 5. For the same compound, the EC50 (Mu-type opioid receptor [4]) was 12.6 nM and the EC50 (Mu-type opioid receptor [21]) was 275 nM.
